Test results published in ChEMBL document CHEMBL5331142, “Novel 1,4-Dihydropyridines as Specific Binders and Activators of SIRT3 Impair Cell Viability and Clonogenicity and Downregulate Hypoxia-Induced Targets in Cancer Cells” (J Med Chem, 2023).
Active and inactive are the calls of the source. No cut-off for these calls is given here.

What was measured:
[1] = target: T1, NAD-dependent protein deacetylase sirtuin-3, mitochondrial (Homo sapiens) (UniProt Q9NTG7); assay: Activation of N-terminal his-tagged human SIRT3 (114 to 380 residues) deacylation activity expressed in Escherichia coli at 10 uM using ACS2-acK642 as substrate in presence of NAD+ by NADH oxidation-coupled enzymatic assay; conditions: filed as activator
T1 sequence (whole entry): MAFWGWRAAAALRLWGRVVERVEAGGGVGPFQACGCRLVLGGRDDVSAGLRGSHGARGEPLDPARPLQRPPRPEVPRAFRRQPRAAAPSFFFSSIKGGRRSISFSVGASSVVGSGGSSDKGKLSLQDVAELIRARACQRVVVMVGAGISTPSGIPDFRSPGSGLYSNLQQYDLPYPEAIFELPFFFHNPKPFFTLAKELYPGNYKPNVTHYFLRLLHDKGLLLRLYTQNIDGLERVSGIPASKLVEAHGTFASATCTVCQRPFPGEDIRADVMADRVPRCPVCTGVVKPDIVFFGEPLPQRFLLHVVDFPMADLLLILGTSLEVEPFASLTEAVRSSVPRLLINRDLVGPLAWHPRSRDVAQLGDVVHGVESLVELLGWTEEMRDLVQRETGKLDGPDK
Outline: (§1)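 Coupled PncA/GDH deacylation assay following NADPH oxidation to NADP+. 1.5 μM sirtuin, 50 μM substrate peptide, 100 μM NAD+, compound at 10 μM, 5% final DMSO. Isoform-specific physiological substrates: p53-acK381 (SIRT1), […] (SIRT2), ACS2-acK642 (SIRT3), CPS1-succK537 (SIRT5). Sirtuins expressed in E. coli, Ni-NTA purified, tag cleaved, then size-exclusion chromatography.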

[2] = target: T1, NAD-dependent protein deacetylase sirtuin-3, mitochondrial (Homo sapiens); assay: Activation of N-terminal his-tagged human SIRT3 (114 to 380 residues) deacylation activity expressed in Escherichia coli at 100 uM using ACS2-acK642 as substrate in presence of NAD+ by NADH oxidation-coupled enzymatic assay
Outline: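 Coupled PncA/GDH deacylation assay following NADPH oxidation to NADP+. 1.5 μM SIRT3 (E. coli-expressed, tag removed) with 50 μM ACS2-acK642 peptide and 100 μM NAD+, compound at 100 μM, 5% final DMSO.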

[3] = target: T1, NAD-dependent protein deacetylase sirtuin-3, mitochondrial (Homo sapiens); assay: Activation of human SIRT3 overexpressing in human MDA-MB-231 cells assessed as increase in GDH activity at 50 uM incubated for 4 hrs by absorbance assay; assay type: cell-based
Outline: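 MDA-MB-231 cells exposed 4 h to 50 μM compound. 10^6 cells lysed in GDH assay buffer for 10 min on ice. Supernatant mixed with developer and glutamate, incubated 3 min at 37 °C, absorbance read at 450 nm with buffer blank subtracted. SIRT3-overexpressing MDA-MB-231 cells served as reference.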

[4] = system: CAL-62; assay: Downregulation of HIF1alpha expression in human CAL-62 cells at 1 uM incubated for 48 hrs under hypoxia condition by Western blot analysis; assay type: functional, cell-based
[5] = system: CAL-62; assay: Downregulation of EPAS-1 expression in human CAL-62 cells at 1 uM incubated for 48 hrs under hypoxia condition by Western blot analysis; assay type: functional, cell-based
[6] = system: CAL-62; assay: Downregulation of CA-IX expression in human CAL-62 cells at 1 uM incubated for 48 hrs under hypoxia condition by Western blot analysis; assay type: functional, cell-based
[7] = system: MDA-MB-231; assay: Downregulation of HIF1alpha expression in human MDA-MB-231 cells at 1 uM incubated for 48 hrs under hypoxia condition by Western blot analysis; assay type: functional, cell-based
[8] = system: MDA-MB-231; assay: Downregulation of EPAS-1 expression in human MDA-MB-231 cells at 1 uM incubated for 48 hrs under hypoxia condition by Western blot analysis; assay type: functional, cell-based
[9] = system: MDA-MB-231; assay: Downregulation of CA-IX expression in human MDA-MB-231 cells at 1 uM incubated for 48 hrs under hypoxia condition by Western blot analysis; assay type: functional, cell-based
[10] = target: T2, NAD-dependent protein deacetylase sirtuin-1 (Homo sapiens) (UniProt Q96EB6); assay: Activation of N-terminal his-tagged human SIRT1 expressed in Escherichia coli at 10 uM using p53-acK381 as substrate in presence of NAD+ by NADH oxidation-coupled enzymatic assay; outline: as §1
T2 sequence (whole entry): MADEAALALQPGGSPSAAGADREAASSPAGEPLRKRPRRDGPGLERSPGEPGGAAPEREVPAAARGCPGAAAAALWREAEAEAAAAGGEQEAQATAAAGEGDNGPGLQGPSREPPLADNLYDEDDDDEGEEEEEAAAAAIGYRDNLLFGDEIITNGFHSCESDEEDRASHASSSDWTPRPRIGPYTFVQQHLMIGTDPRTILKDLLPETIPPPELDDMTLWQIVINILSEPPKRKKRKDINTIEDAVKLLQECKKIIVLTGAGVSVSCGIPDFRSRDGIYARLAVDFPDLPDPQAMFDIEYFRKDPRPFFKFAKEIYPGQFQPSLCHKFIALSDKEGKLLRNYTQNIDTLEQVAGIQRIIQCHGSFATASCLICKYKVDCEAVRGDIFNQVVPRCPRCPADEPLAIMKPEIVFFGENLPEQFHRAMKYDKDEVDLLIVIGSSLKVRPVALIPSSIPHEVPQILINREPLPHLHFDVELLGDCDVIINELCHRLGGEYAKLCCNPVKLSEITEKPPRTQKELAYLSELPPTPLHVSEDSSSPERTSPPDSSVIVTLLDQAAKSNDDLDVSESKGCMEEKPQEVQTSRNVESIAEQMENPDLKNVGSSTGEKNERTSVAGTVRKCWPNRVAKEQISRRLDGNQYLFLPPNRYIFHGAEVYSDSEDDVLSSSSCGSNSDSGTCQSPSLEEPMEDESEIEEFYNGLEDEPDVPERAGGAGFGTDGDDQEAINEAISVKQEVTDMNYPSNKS

[11] = target: T3, NAD-dependent protein deacetylase sirtuin-3, mitochondrial (Homo sapiens, UniProt Q9NTG7); assay: Binding affinity to N-terminal his-tagged human SIRT3 (114 to 380 residues) assessed as dissociation constant by SPR analysis
T3 sequence (Q9NTG7 whole entry): T1 sequence (whole entry)
Outline: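 SPR with SIRT3 amine-coupled to the chip (sodium acetate pH 4.0; 1500–4000 RU). Analytes diluted to 200 μM in HBSP (20 mM Hepes, 150 mM NaCl, 0.005% P20; 2% DMSO), injected at 5, 10, 20, 40, 80 μM at 30 μL/min. Dissociation after 180 s. Reference chip lacked ligand. Apparent KD by Scatchard analysis. Run twice.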

[12] = system: CAL-62; assay: Anticancer activity against human CAL-62 cells assessed as reduction in cell viability at 50 uM incubated for 24 to 48 hrs under normoxia condition by trypan blue exclusion assay; assay type: functional, cell-based; conditions: time 24-48 hrs, TDE = time-dependent effect
Outline: (§2)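 CAL-62 cells in RPMI 1640 with 10% FBS, treated with 50 μM compound (DMSO) for 24 and 48 h. Hypoxia induced with 200 μM CoCl2, kept in the medium during treatment. Viable cells counted by 0.4% trypan blue staining on a hemocytometer.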

[13] = system: CAL-62; assay: Anticancer activity against human CAL-62 cells assessed as reduction in cell viability at 50 uM incubated for 24 to 48 hrs under hypoxia condition by trypan blue exclusion assay; assay type: functional, cell-based; conditions: time 24-48 hrs, TDE = time-dependent effect; outline: as §2
[14] = system: CAL-62; assay: Inhibition of clonogenicity in human CAL-62 cells at 50 uM incubated for 24 to 48 hrs under normoxia condition by crystal violet staining based assay; assay type: functional; conditions: time 24-48 hrs
Outline: (§3)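 CAL-62 cells at 80–90% confluence treated with 50 μM compound for 24 or 48 h, in normoxia or with 200 μM CoCl2 (hypoxia). 500 cells replated per 100 mm dish and grown about 7 days. Colonies fixed in 4% formaldehyde, stained with 0.5% crystal violet, and counted.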

[15] = system: CAL-62; assay: Inhibition of clonogenicity in human CAL-62 cells at 50 uM incubated for 24 to 48 hrs under hypoxia condition by crystal violet staining based assay; assay type: functional; conditions: time 24-48 hrs; outline: as §3
[16] = system: CAL-62; assay: Downregulation of HIF1alpha expression in human CAL-62 cells at 50 uM incubated for 48 hrs under hypoxia condition by Western blot analysis; assay type: functional, cell-based
Outline: (§4)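 CAL-62 or MDA-MB-231 cells made hypoxic with 200 μM CoCl2 for 24 h, then treated with 50 μM compound for 48 h with CoCl2 retained. Lysates (15 or 50 μg protein) immunoblotted for HIF-1α, EPAS-1 or CA-IX with ACTB, ECL detection. 3-TYP (1 μM) as control.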

[17] = system: CAL-62; assay: Downregulation of CA-IX expression in human CAL-62 cells at 50 uM incubated for 48 hrs under hypoxia condition by Western blot analysis; assay type: functional, cell-based; outline: as §4
[18] = target: T4, NAD-dependent protein deacetylase sirtuin-2 (Homo sapiens) (UniProt Q8IXJ6); assay: Activation of N-terminal his-tagged human SIRT2 (43 to 356 residues) expressed in Escherichia coli at 10 uM using p53-acK381 as substrate in presence of NAD+ by NADH oxidation-coupled enzymatic assay
T4 sequence (whole entry): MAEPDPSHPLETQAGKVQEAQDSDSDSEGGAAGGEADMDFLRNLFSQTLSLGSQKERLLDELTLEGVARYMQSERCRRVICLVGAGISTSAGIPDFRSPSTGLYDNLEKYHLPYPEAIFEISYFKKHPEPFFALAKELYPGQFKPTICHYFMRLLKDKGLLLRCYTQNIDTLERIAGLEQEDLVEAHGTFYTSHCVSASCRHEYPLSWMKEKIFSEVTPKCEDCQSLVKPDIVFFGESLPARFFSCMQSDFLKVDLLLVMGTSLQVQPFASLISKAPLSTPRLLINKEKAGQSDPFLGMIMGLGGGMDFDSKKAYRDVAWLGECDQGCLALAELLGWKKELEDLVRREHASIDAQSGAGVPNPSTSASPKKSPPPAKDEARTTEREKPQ

[19] = target: NAD-dependent protein deacylase sirtuin-5, mitochondrial (Homo sapiens) (UniProt Q9NXA8); assay: Activation of N-terminal his-tagged human SIRT5 (34 to 302 residues) expressed in Escherichia coli at 10 uM using p53-acK381 as substrate in presence of NAD+ by NADH oxidation-coupled enzymatic assay
NAD-dependent protein deacylase sirtuin-5, mitochondrial (Homo sapiens), sequence (Q9NXA8 37-310 limits assumed): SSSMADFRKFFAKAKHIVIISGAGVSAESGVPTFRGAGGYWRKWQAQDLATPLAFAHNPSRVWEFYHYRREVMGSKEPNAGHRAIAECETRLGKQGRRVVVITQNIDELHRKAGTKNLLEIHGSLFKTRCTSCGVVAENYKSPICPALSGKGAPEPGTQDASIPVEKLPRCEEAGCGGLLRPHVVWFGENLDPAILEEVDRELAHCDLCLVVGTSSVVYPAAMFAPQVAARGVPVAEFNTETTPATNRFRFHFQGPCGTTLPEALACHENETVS

Compound	Activity [1] [%]	Activity ([2]; filed as activator)	other results
CCOC(=O)C1=CN(C(=O)c2cc(OC)c(OC)c(OC)c2)C=C(C(=O)OCC)C1c1ccccc1	128	269%	Activity ([3]; filed as activator): 175%
CCOC(=O)C1=CN(C(=O)c2ccc(C#N)cc2)C=C(C(=O)OCC)C1c1ccccc1	120	–	–
CCOC(=O)C1=CN(C(=O)c2ccc([N+](=O)[O-])cc2)C=C(C(=O)OCC)C1c1ccccc1	120	–	–
CCOC(=O)C1=CN(C(=O)c2cccc(Cl)c2)C=C(C(=O)OCC)C1c1ccccc1	120	204%	–
CCOC(=O)C1=CN(C(=O)c2cccs2)C=C(C(=O)OCC)C1c1ccccc1	120	–	–
CCOC(=O)C1=CN(C(=O)c2ccc(F)cc2)C=C(C(=O)OCC)C1c1ccccc1	120	142%	–
c1cncc(-c2cnn[nH]2)c1	–	–	Activity [4]: inactive; Activity [5]: inactive; Activity [6]: inactive; Activity [7]: inactive; Activity [8]: inactive; Activity [9]: inactive
CCOC(=O)C1=CN(C(=O)c2cccc(Br)c2)C=C(C(=O)OCC)C1c1ccccc1	120	214%	–
CCOC(=O)C1=CN(C(=O)c2cccc(OC)c2)C=C(C(=O)OCC)C1c1ccccc1	–	217%	Activity [10]: inactive; Kd [11]: 78 µM; Activity ([3]; filed as activator): Active; Activity [12]: Tde; Activity [13]: Tde; inhibition at 50 µM [14]: 53%; inhibition at 50 µM [15]: 53%; Activity [16]: Active; Activity [17]: Active; Activity [18]: inactive; Activity [19]: inactive
CCOC(=O)C1=CN(C(=O)c2ccc(OC)cc2)C=C(C(=O)OCC)C1c1ccccc1	120	–	Kd [11]: 72 µM; Activity [3]: inactive; Activity [12]: Tde; Activity [13]: Tde; Activity [17]: Active
CCOC(=O)C1=CN(C(=O)c2cccc(F)c2)C=C(C(=O)OCC)C1c1ccccc1	120	196%	–
CCOC(=O)C1=CN(C(=O)c2ccccc2)C=C(C(=O)OCC)C1c1ccccc1	157	188%	–
CCOC(=O)C1=CN(C(=O)Cc2ccccc2)C=C(C(=O)OCC)C1c1ccccc1	176	Active	–
CCOC(=O)C1=CN(C(=O)c2ccsc2)C=C(C(=O)OCC)C1c1ccccc1	120	–	Activity [2]: inactive
CCOC(=O)C1=CN(C(=O)c2cccc([N+](=O)[O-])c2)C=C(C(=O)OCC)C1c1ccccc1	120	–	–
CCOC(=O)C1=CN(C(=O)c2ccc(Br)cc2)C=C(C(=O)OCC)C1c1ccccc1	120	184%	–
CCOC(=O)C1=CN(C(=O)C2CCCCC2)C=C(C(=O)OCC)C1c1ccccc1	120	Active	–
CCOC(=O)C1=CN(C(=O)c2ccc(Cl)cc2)C=C(C(=O)OCC)C1c1ccccc1	120	237%	Kd [11]: 74 µM
CCOC(=O)C1=CN(C(=O)c2ccco2)C=C(C(=O)OCC)C1c1ccccc1	120	–	–
